One experiment relates to glioblastoma. To be noted: glioblastoma patients, radiotherapy plus temozolomide; ref [1]; cited from earlier work.
Experiment [1] has as its system U-87MG cells (α3 integrin). Briefly: Fluorescence microscopy of U-87MG cells stained with biotinylated LXY1. The experiment is classed as cell-based, human. The method, boiled down: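 U-87MG cells at 80–90% confluence were dissociated with 0.05% trypsin-EDTA. Each sample (3×10⁵ cells) was incubated with biotinylated peptide in PBS with 10% FBS and 1 mM MnCl2 for 30 min on ice, washed three times, given streptavidin-Alexa488 for 30 min and washed once. Cells were cytospun onto slides (2000 rpm, 2 min), mounted with DAPI medium and viewed by fluorescence microscopy. For blocking, unlabeled peptide or anti-α3 integrin antibody (clone P1B5) was co-incubated.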

Another experiment concerns α3 integrin. To be noted: ovarian cancer, ref [7]; cited from earlier work.

Turning to `Cn1nnc2c(C(N)=O)ncn2c1=O` [temozolomide], in the experiment on glioblastoma, the median survival is 14.6 months.

In the case of cdGLGBNc (disulfide) [LXY1], the “blocking of cell staining by biotinylated LXY1” value in experiment [1] (excess unlabeled LXY1 or anti-α3 antibody (clone P1B5) as blocker, streptavidin-Alexa488) is listed as “almost completely abolished”. For “cdGLGBNc-linker-linker-Biotin (disulfide) [LXY1-biotin]”, in experiment [1] (biotinylated LXY1 30 min, streptavidin-Alexa488 30 min, DAPI counterstain), the “staining of U-87MG cells” value is listed as “Strong staining”. Take cDGXGXXc: in the experiment with α3 integrin, the “binding preference and specificity” value is “bind preferentially to ovarian cancer with high specificity against α3 integrin”.

The record behind these values is article PMC2842018 (European journal of nuclear medicine and molecular imaging, 2008).
